Data: ChEMBL document CHEMBL1135776, “Benzo- and cyclohexanomazindol analogues as potential inhibitors of the cocaine binding site at the dopamine transporter” (J Med Chem, 2002)
pIC50, pKi: −log10 of the molar value.

What was measured:
[1] = molecular target: T1, Sodium-dependent dopamine transporter (Homo sapiens, UniProt Q01959); assay: (§1) Ratio of the IC50 value of Mazindol to that in guinea pig was determined; type: functional; settings: Cavia porcellus; target entry is the homologue from another species
[2] = Discrimination ratio against DAT as ratio of IC50 to that of Ki uptake to DAT.; type: functional
Method in brief: (§2)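 Ratio of uptake IC50 in transporter-expressing HEK293 cells to [125I]RTI-55 binding Ki at the same human transporter (DAT, SERT or NET). Both were measured in this work: uptake with 20 nM [3H]amine for 10 min at 25 °C, binding for 90 min at 25 °C.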

HEK293 [3] = assay: Ability to block the uptake of [3H]NE (norepinephrine) in HEK-hNET cells; type: functional, cell-based; settings: Homo sapiens
[4] = molecular target: Monoamine transporters; Norepinephrine & dopamine (Homo sapiens) (UniProt Q01959+P23975); assay: Selectivity ratio as ratio of IC50 value against NET to that of DAT; type: protein assay
[5] = molecular target: Sodium-dependent serotonin transporter (Homo sapiens, UniProt P31645); assay: Inhibition of [125I]- RTI -55 binding at the Serotonin transporter sites on HEK-hSERT cells; type: cell-based
Method in brief: (§3)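 Membranes from HEK293 cells expressing hDAT, hSERT or hNET (about 10–15 μg protein) preincubated 10 min with compound in Krebs-HEPES pH 7.4 containing pargyline, tropolone and ascorbate. Then [125I]RTI-55 (40–80 pM final) added, 90 min at 25 °C, filtration. […] Duplicates, two or three experiments; IC50 converted to Ki by Cheng-Prusoff.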

HEK293 [6] = assay: Ability to block the uptake of [3H]- DA(dopamine) in HEK-hDAT cells; type: functional, cell-based; settings: Homo sapiens
HEK293 [7] = assay: Ability to block the uptake of [3H]- 5- HT(serotonin) in HEK-hSERT cells; type: functional, cell-based; settings: Homo sapiens
[8] = Discrimination ratio against SERT as ratio of IC50 to that of Ki uptake to SERT.; type: functional; method in brief: as §2
[9] = molecular target: Monoamine transporters; serotonin & dopamine (Homo sapiens) (UniProt P31645+Q01959); assay: Selectivity ratio as ratio of IC50 value against SERT to that of DAT; type: protein assay
[10] = molecular target: T2, Sodium-dependent noradrenaline transporter (Homo sapiens, UniProt P23975); assay: Inhibition of [125I]- RTI -55 binding at the Norepinephrine transporter sites on HEK-hNET cells; type: cell-based; method in brief: as §3
HEK hDAT [11] = assay: Ratio of the IC50 against DAT in HEK hDAT cells to that of guinea pig striatal membranes.; type: cell-based
[12] = Ratio of the IC50 against DAT in rat striatal membranes to that of guinea pig striatal membranes.; type: cell membranes; settings: Membrane
[13] = Discrimination ratio against NET as ratio of IC50 to that of Ki uptake to NET.; type: functional; method in brief: as §2
[14] = molecular target: T1, Sodium-dependent dopamine transporter; assay: Inhibition of [125I]- RTI -55 binding at the Dopamine transporter sites on HEK-hDAT cells; type: cell-based
Method in brief: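 Membranes from HEK293 cells expressing hDAT, hSERT or hNET (about 10–15 μg protein) preincubated 10 min with compound in Krebs-HEPES pH 7.4 containing pargyline, tropolone and ascorbate. Duplicates, two or three experiments; IC50 converted to Ki by Cheng-Prusoff.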

HEK hDAT [15] = assay: Ratio of the IC50 against DAT in HEK hDAT cells to that of rat striatal membranes.; type: cell membranes; settings: Membrane
[16] = molecular target: Sodium-dependent dopamine transporter (Rattus norvegicus, UniProt P23977); assay: Ability to displace [3H]WIN-35428 from dopamine transporter on rat striatal membrane.
Method in brief: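 Rat (male Sprague–Dawley, 200–225 g) striatal membranes in modified Krebs-HEPES pH 7.4; 2.5 mg tissue (wet weight) per tube with 1.5 nM [3H]WIN 35,428. Membranes preincubated 5 min with test compound, then incubated 60 min on ice. Nonspecific binding defined with 0.1 mM cocaine. Filtration over BSA-soaked GF/B filters, scintillation counting; triplicate samples.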

[17] = molecular target: T2, Sodium-dependent noradrenaline transporter; assay: Displacement of [125I]RTI-55 from human Norepinephrine transporter expressed in HEK cells; type: cell-based, HEK293
Method in brief: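 Membranes from HEK293 cells expressing hNET, about 10–15 μg protein per tube. Compounds diluted from 10 mM DMSO stock, preincubated 10 min, then 40–80 pM [125I]RTI-55 added, 90 min at 25 °C in Krebs-HEPES pH 7.4. […] GF/C filtration; two or three experiments in duplicate; IC50 converted to Ki by Cheng-Prusoff.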

[18] = as §1; type: functional

T1 sequence (Q01959 whole entry): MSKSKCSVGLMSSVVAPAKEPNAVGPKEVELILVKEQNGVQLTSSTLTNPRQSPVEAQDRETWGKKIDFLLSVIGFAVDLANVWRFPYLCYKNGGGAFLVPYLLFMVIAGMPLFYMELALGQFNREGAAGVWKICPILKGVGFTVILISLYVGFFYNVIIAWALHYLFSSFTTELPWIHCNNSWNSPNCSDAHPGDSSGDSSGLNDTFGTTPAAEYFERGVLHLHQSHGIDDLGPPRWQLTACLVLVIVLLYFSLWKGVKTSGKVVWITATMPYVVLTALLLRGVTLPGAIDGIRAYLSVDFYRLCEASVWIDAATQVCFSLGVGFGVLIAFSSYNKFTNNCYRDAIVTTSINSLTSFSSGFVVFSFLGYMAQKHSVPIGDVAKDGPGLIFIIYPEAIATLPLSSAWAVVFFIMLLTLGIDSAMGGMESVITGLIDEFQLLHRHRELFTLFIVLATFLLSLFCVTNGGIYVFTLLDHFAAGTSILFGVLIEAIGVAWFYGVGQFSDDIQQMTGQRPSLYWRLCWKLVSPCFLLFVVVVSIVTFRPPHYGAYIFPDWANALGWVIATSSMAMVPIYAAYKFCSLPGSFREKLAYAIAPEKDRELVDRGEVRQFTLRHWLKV
Chain of Monoamine transporters; Norepinephrine & dopamine (Homo sapiens) (P23975 whole entry, looked up): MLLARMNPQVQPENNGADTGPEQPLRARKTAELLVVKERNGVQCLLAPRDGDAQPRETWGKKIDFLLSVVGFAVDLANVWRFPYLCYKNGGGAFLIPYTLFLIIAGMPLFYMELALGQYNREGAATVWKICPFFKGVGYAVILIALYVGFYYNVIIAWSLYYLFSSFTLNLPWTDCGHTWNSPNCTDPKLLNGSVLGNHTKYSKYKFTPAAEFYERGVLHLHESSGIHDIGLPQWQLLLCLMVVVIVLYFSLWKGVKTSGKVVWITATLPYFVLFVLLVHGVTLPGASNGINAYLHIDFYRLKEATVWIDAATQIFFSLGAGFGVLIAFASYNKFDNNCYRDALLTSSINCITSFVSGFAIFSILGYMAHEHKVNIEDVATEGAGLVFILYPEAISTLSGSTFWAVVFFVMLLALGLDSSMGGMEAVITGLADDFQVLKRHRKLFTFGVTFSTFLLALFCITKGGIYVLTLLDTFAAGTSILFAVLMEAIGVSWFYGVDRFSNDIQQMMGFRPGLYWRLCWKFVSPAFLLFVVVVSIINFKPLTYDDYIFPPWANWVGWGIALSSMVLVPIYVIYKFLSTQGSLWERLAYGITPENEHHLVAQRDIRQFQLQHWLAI
Chain of Monoamine transporters; Norepinephrine & dopamine (Homo sapiens) (Q01959 whole entry, looked up): as the sequence (Q01959 whole entry) above
T2 sequence (P23975 whole entry): as the sequence (P23975 whole entry, looked up) above
Chain of Sodium-dependent serotonin transporter (P31645 whole entry): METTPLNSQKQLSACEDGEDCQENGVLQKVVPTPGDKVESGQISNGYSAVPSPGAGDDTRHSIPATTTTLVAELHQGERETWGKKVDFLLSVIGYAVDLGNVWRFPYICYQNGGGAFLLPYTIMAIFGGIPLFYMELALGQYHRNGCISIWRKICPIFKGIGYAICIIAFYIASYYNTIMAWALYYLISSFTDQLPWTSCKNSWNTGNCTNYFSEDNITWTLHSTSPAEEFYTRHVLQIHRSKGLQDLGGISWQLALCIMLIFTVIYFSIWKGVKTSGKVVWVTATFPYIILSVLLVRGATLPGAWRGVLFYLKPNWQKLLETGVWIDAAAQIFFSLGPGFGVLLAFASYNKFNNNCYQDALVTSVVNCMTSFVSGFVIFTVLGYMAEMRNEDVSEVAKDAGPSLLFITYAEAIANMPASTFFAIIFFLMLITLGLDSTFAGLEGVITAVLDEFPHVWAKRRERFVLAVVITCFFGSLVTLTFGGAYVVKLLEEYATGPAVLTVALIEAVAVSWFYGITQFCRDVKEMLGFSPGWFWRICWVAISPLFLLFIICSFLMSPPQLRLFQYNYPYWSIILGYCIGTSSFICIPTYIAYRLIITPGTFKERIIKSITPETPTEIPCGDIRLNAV
Chain of Monoamine transporters; serotonin & dopamine (Homo sapiens) (P31645 whole entry, looked up): as the sequence (P31645 whole entry) above
Chain of Monoamine transporters; serotonin & dopamine (Homo sapiens) (Q01959 whole entry, looked up): as the sequence (Q01959 whole entry) above
Chain of Sodium-dependent dopamine transporter (Rattus norvegicus, UniProt P23977) (P23977 whole entry): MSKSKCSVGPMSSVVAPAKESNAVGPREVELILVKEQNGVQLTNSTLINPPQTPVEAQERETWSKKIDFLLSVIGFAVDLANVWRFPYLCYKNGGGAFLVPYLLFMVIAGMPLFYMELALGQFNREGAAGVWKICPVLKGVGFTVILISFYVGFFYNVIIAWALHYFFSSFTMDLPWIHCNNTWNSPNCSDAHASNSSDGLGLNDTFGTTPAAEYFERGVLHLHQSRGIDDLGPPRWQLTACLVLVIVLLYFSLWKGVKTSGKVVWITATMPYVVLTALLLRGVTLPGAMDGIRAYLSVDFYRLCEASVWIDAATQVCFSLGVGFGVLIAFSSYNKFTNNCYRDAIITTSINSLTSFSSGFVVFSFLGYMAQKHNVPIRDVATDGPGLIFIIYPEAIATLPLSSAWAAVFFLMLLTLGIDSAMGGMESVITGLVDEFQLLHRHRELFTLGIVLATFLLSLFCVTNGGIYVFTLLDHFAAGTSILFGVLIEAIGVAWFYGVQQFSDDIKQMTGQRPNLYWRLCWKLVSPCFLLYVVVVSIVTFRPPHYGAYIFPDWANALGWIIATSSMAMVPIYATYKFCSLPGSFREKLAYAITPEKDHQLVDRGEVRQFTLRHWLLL

| Structure (SMILES) | Ratio [1] | Ratio [2] | pIC50 (HEK293 [3]) | Ratio [4] | pKi [5] | pIC50 (HEK293 [6]) | pIC50 (HEK293 [7]) | Ratio [8] | Ratio [9] | pKi [10] | Ratio [13] | pKi [14] | also measured |
| --- | --- | --- | --- | --- | --- | --- | --- | --- | --- | --- | --- | --- | --- |
| OC1(c2ccc3c(c2)CCCC3)c2ccccc2C2=NCCN21 (stereo not drawn) | < 0.02 | – | – | – | – | – | – | – | – | – | – | – | – |
| OC1(c2ccc(Cl)cc2)c2ccccc2-c2nc3ccccc3n21 (stereo not drawn) | < 0.02 | – | – | – | – | – | – | – | – | – | – | – | – |
| OC1(c2ccc3ccccc3c2)c2ccccc2C2=NCCN21 (stereo not drawn) | 10.4 | 1.5 | 8.35 | 0.24 | 8.64 | 7.18 | 8.74 | 0.8 | 0.05 | 7.96 | 0.4 | 7.35 | Ratio (HEK hDAT [11]): 11; Ratio [12]: 5.7; Ratio (HEK hDAT [15]): 1.9 |
| OC1(c2ccc(Cl)cc2)c2cc3ccccc3cc2C2=NCCN21 (stereo not drawn) | 1.3 | – | – | – | – | – | – | – | – | – | – | – | – |
| OC1(c2ccc(Cl)cc2)c2ccccc2C2=Nc3ccccc3CN21 (stereo not drawn) | < 0.02 | – | – | – | – | – | – | – | – | – | – | – | – |
| OC1(c2ccc(Cl)cc2)c2ccccc2C2=N[C@H]3CCCC[C@@H]3N21 (stereo partly drawn) | 15.8 | 0.4 | 6.49 | 4.1 | 6.22 | 7.20 | < 5.00 | > 17 | 3.9 | 6.16 | 0.5 | 6.82 | pIC50 [16]: 7.47; Ratio (HEK hDAT [11]): 56.3; Ratio [12]: 12.7; Ratio (HEK hDAT [15]): 4.4 |
| OC1(c2ccc(Cl)cc2)c2ccc3ccccc3c2C2=N[C@H]3CCCC[C@@H]3N21 (mixture of isomers) | < 0.02 | – | – | – | – | – | – | – | – | – | – | – | – |
| OC1(c2ccc(Cl)cc2)c2ccccc2C2=N[C@@H]3CCCC[C@@H]3N21 (stereo partly drawn) | 5.1 | – | – | – | – | – | – | – | – | – | – | – | – |
| OC1(c2ccc(Cl)cc2)c2ccc3ccccc3c2C2=NCCCN21 (stereo not drawn) | 20.3 | 182 | 7.28 | 2.6 | 8.26 | 6.44 | 6.15 | 127 | 2.8 | 8.28 | 10 | 8.70 | Ratio (HEK hDAT [11]): 1; Ratio [12]: 17.8; Ratio (HEK hDAT [15]): 0.05 |
| OC1(c2ccc3ccccc3c2)c2ccc3ccccc3c2C2=NCCN21 (stereo not drawn) | 13 | 311 | 7.42 | 1.9 | 7.96 | 6.06 | 6.43 | 34 | 3.9 | 8.28 | 7 | 8.55 | Ratio (HEK hDAT [11]): 0.9; Ratio [12]: 11.6; Ratio (HEK hDAT [15]): 0.07 |
| OC1(c2ccc(Cl)cc2)c2ccccc2C2=NCCCN21 (stereo not drawn) | 10.1 | 2.2 | 8.31 | 10.7 | 7.41 | 8.43 | 7.28 | 1.4 | 22.9 | – | 0.3 | 8.77 | pKi [17]: 7.74 |
| OC1(c2ccc(Cl)cc2)c2c(c3ccccc3c3ccccc23)C2=NCCN21 (stereo not drawn) | – | – | – | – | – | – | – | – | – | – | – | – | Ratio [18]: <0.02 |
| OC1(c2ccc(Cl)cc2)c2ccccc2C2=NCc3ccccc3CN21 (stereo not drawn) | < 0.02 | – | – | – | – | – | – | – | – | – | – | – | – |
| OC1(c2cccc3ccccc23)c2ccccc2C2=NCCN21 (stereo not drawn) | 0.02 | – | – | – | – | – | – | – | – | – | – | – | – |
| OC1(c2ccc(Cl)cc2)c2ccc3ccccc3c2C2=NCCN21 (stereo not drawn) | 4 | 3.2 | 7.89 | 1.2 | 6.65 | 7.07 | 5.49 | 14.3 | 8.2 | 7.48 | 0.4 | 7.57 | Ratio (HEK hDAT [11]): 2.6; Ratio [12]: 1.5; Ratio (HEK hDAT [15]): 1.7 |
| OC1(c2ccc3ccccc3c2)c2c(c3ccccc3c3ccccc23)C2=NCCN21 (stereo not drawn) | – | – | – | – | – | – | – | – | – | – | – | – | Ratio [18]: <0.02 |
| OC1(c2ccc(Cl)cc2)c2ccccc2C2=NCCN21 (stereo not drawn) [MAZINDOL] | – | – | 8.31 | – | 7.30 | – | 7.03 | – | – | 7.74 | – | – | – |
| OC1(c2ccc(Cl)cc2)c2c(ccc3ccccc23)C2=NCCN21 (stereo not drawn) | 0.2 | – | – | – | – | – | – | – | – | – | – | – | – |
